Experimental data reported in ChEMBL document CHEMBL1156838, “Utilization of the 1,2,3,5-thiatriazolidin-3-one 1,1-dioxide scaffold in the design of potential inhibitors of human neutrophil proteinase 3” (Bioorg Med Chem, 2010).
Calls of active or inactive are those of the source. The rule behind the calls is not given here.

What was measured:
[1] = target: T1, Neutrophil elastase (Homo sapiens) (UniProt P08246); assay: Inhibition of human neutrophil elastase
T1 sequence (whole entry): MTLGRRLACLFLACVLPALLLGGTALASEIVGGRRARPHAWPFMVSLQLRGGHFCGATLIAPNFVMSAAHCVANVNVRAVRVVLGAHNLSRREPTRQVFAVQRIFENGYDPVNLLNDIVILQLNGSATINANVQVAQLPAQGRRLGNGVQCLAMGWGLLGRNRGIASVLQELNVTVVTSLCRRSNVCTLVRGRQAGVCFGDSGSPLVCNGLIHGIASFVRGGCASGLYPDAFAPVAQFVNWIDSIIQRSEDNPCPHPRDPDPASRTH
In short: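 Human elastase (final 70 nM; added from a stock in 0.05 mM sodium acetate/0.5 M NaCl pH 5.50) in 0.1 M HEPES/0.5 M NaCl pH 7.25 at 25 °C. Substrate was methoxysuccinyl-Ala-Ala-Pro-Val p-nitroaniline, with single inhibitor level from DMSO. […] read for 2 min against a DMSO-only hydrolysis control. % inhibition = (1 − v/vo)×100, mean of duplicate or triplicate runs.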

[2] = target: T2, Myeloblastin (Homo sapiens) (UniProt P24158); assay: Inhibition of human neutrophil proteinase 3
T2 sequence (whole entry): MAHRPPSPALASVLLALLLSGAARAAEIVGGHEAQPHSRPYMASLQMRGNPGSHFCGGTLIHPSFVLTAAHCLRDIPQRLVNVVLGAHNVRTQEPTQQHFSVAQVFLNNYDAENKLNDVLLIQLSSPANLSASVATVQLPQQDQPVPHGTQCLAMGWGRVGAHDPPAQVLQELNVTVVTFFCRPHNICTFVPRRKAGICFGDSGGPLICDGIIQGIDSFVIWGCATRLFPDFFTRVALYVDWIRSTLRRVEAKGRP
In short: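 Human proteinase 3 (final 34.5 nM; added from a stock in 0.1 M phosphate pH 6.50) in 0.1 M HEPES/0.5 M NaCl pH 7.25 at 25 °C. Thiobenzyl ester substrate Boc-Ala-Ala-NVa-SBzl, with 5,5′-dithio-bis(2-nitrobenzoic acid) from DMSO and single inhibitor level from DMSO. Absorbance followed at […] for 2 min against an uninhibited hydrolysis control. % inhibition = (1 − v/vo)×100, duplicate or triplicate mean.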

| Compound | inhibition [1] | inhibition [2] |
| --- | --- | --- |
| CCN1CN(Cc2cccc(NC(=O)CCOC)c2)S(=O)(=O)N1CC | inactive | inactive |
| CCN1CN(Cc2cccc(NC(=O)NCCc3ccccc3)c2)S(=O)(=O)N1CC | inactive | inactive |
| CCN1CN(Cc2cn(CC(=O)c3cccs3)nn2)S(=O)(=O)N1CC | inactive | inactive |
| CCN1C(=O)N(C(Cc2ccccc2)C(=O)Nc2ccccc2NC(=O)OCC(C)C)S(=O)(=O)N1CC (stereo unspecified) | Active | inactive |
| CCN1CN(Cc2cn(CC(=O)c3ccccc3F)nn2)S(=O)(=O)N1CC | inactive | inactive |

The next lines start with the values.

| inhibition [1] | inhibition [2] | Compound |
| --- | --- | --- |
| inactive | inactive | CCN1CN(Cc2cccc(NC(=O)c3cccc(OC)c3)c2)S(=O)(=O)N1CC |
| inactive | inactive | CCN1CN(Cc2cccc(NC(=O)c3ccccc3)c2)S(=O)(=O)N1CC |
| inactive | inactive | CCN1CN(Cc2cccc(NC(=O)c3cccc(Oc4ccccc4)c3)c2)S(=O)(=O)N1CC |
